Published values of several laboratories.
Each line is one published result; the experiments were not run side by side.
Target: Atypical kinase COQ8A, mitochondrial (COQ8A, Homo sapiens, UniProt Q8NI60)

Compound | test | conditions | remaining binding
CCC(=O)N[C@@H]1CC[C@H](C(=O)N(C)c2ccc(-c3nc4ccccc4o3)cc2)C1 | cell-free assay, competition with immobilised ligand | 1 µM | 99%
N[C@H]1CCN(c2nccc(-c3cnn4ncccc34)n2)C1 | binding | 1 µM | 79%
O=C(NCC1CCOCC1)c1n[nH]cc1NC(=O)c1c(F)cccc1F | binding, competition with immobilised ligand | 1 µM | 86%
C[C@@H]1CN(c2cc(-c3nn(C)c4ccc(OC5(C)CC5)cc34)ncn2)C[C@H](C)O1 | cell-free assay, competition with immobilised ligand | 1 µM | 100%
CCN1CCN(Cc2ccc(C(=O)Nc3ccc(C)c(Oc4ccc5c(c4)CC(=O)N5)c3)cc2C(F)(F)F)CC1 | binding, competition with immobilised ligand | 1 µM | 92%
Cc1cc(NC(=O)c2cccc(S(F)(F)(F)(F)F)c2)cc(-n2ccn3nc(-c4cccnc4)cc23)c1 | cell-free assay, competition with immobilised ligand | 1 µM | 82.8%
C=CC(=O)N1CCC(C(=O)NCC(=O)N2CCN(c3nc(-c4cnc(N)nc4C(F)F)nc(N4CCOCC4)n3)CC2)CC1 | binding, competition with immobilised ligand | 1 µM | 78%
COc1ccnn2ncc(-c3ccnc(N(C)C)n3)c12 | binding | 1 µM | 100%
COc1ncc2cc3ccccc3nc2c1C#N | cell-free assay, competition with immobilised ligand | 5 µM | 96%
CN(C)c1ncc(F)c(-c2cnn3ncccc23)n1 | binding | 1 µM | 96%
N#Cc1ccccc1CSc1nnc2c(n1)[nH]c1ccccc12 | binding, competition with immobilised ligand | 10 µM | 95%
CN(CCCC(F)(F)F)c1nccc(-c2cnn3ncccc23)n1 | binding | 1 µM | 99%
C[C@H](c1ccnc(Nc2nc3ccc(-c4cc(N(C)C)ncn4)cc3[nH]2)c1)N1CCN(C(=O)CC(F)(F)F)CC1 | cell-free assay, competition with immobilised ligand | 0.1 µM | 100%
O=C(c1ccc(Nc2ncc(Cl)c(-c3ccc(Cl)s3)n2)cc1)N1CCC(N2CCCC2)CC1 | binding, competition with immobilised ligand | 1 µM | 100%
CN(C)c1nccc(-c2cnn3ncccc23)n1 | binding | 1 µM | 88%
Cn1nc(C(F)(F)F)cc1-c1cnc(N2CCc3cc(S(=O)(=O)Nc4c(F)cc(Cl)cc4F)cc(N4CCCC4=O)c32)nc1 | cell-free assay, competition with immobilised ligand | 1 µM | 100%
C[C@@H]1CCN(c2nccc(-c3cnn4ncccc34)n2)C1 | binding | 1 µM | 100%
O=C(NCCCN1CCOCC1)c1ccc(Nc2ncc(Cl)c(-c3ccc(Cl)s3)n2)cc1 | binding, competition with immobilised ligand | 1 µM | 100%
Cc1nc(Cc2cccc(C(F)(F)F)c2)sc1-c1ccc(C(N)=O)nc1 | cell-free assay, competition with immobilised ligand | 1 µM | 62%
COc1cnc(Nc2cccc(S(N)(=O)=O)c2)nc1N1CCN(c2ccccc2)C(=O)C1 | binding, competition with immobilised ligand | 1 µM | 100%
O=C(N[C@H]1CCCCC/C=C\C2C[C@@]2(C(=O)O)NC(=O)[C@@H]2C[C@@H](Oc3ccncc3)CN2C1=O)OC1CCCC1 (some centres unmarked) | binding, competition with immobilised ligand | 1 µM | 90%
Cc1cnc(Nc2ccc(C(=O)N3CCC(N4CCCC4)CC3)cc2)nc1-c1cc2ccccc2s1 | binding, competition with immobilised ligand | 1 µM | 85%
C[C@@H]1CN(c2ccc3ncc(-c4ccc5[nH]nc(C6CC6)c5c4)n3n2)C[C@H](C)O1 | binding, competition with immobilised ligand | 50 nM | 94%
